{"source": "ChEMBL document CHEMBL4354849", "about": "“[1,2,5]Oxadiazolo[3,4-b]pyrazine-5,6-diamine Derivatives as Mitochondrial Uncouplers for the Potential Treatment of Nonalcoholic Steatohepatitis” (J Med Chem, 2020)", "key": {"Mus musculus [1]": {"tested_on": "Mus musculus", "assay": "Improvement in liver fibrosis in Stelic C57BL/6 mouse model of streptozotocin-induced NASH assessed as improvement in pathologist derived steatosis score at 25 mg/kg/day, po administered in high-fat diet for 21 days", "assay_type": "functional, organism-based", "summary_of_the_method": "(§1)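 STAM NASH model: male C57BL/6 mice got 200 µg streptozotocin subcutaneously at day 2 of life, then high-fat diet from 4 weeks. At 6 weeks they were randomized, 8 per group. Drug was mixed into the high-fat diet at 25 mg/kg/d for 21 days. Killed at 9 weeks by cardiac puncture under isoflurane. Food intake was measured per cage of 4 every 3–4 days.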"}, "[2]": {"assay": "Drug level in C57BL/6J mouse quadricep muscle at 50 mg/kg, po measured after 1 hr by LC-MS analysis", "assay_type": "ADME, organism-based, Quadriceps femoris", "settings": "read-out: Drug uptake", "summary_of_the_method": "(§2)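 Male C57BL/6 mice, 12 weeks old, chow-fed, given a single 50 mg/kg oral gavage bolus in 90% methylcellulose/2% Tween80/8% DMSO. Killed by cervical dislocation at 1 h. Tissues were rinsed, snap-frozen, powdered and homogenized, then extracted into 90% acetonitrile/10% methanol. Quantified by LC-MS/MS against standards spiked into vehicle-treated tissue, normalized to tissue weight. n=3.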"}, "Mus musculus [3]": {"tested_on": "Mus musculus", "assay": "Improvement in liver fibrosis in Stelic C57BL/6 mouse model of streptozotocin-induced NASH assessed as effect on liver Gfap mRNA expression at 25 mg/kg/day, po for 21 days"}, "Mus musculus [4]": {"tested_on": "Mus musculus", "assay": "Improvement in liver fibrosis in Stelic C57BL/6 mouse model of streptozotocin-induced NASH assessed as effect on liver Tgfb1 mRNA expression at 25 mg/kg/day, po administered in high-fat diet for 21 days", "assay_type": "functional, organism-based"}, "Mus musculus [5]": {"tested_on": "Mus musculus", "assay": "Improvement in liver fibrosis in Stelic C57BL/6 mouse model of streptozotocin-induced NASH assessed as increase in plasma cholesterol at 25 mg/kg/day, po administered in high-fat diet for 21 days", "assay_type": "functional, organism-based", "summary_of_the_method": "as §1"}, "Mus musculus [6]": {"tested_on": "Mus musculus", "assay": "Improvement in liver fibrosis in Stelic C57BL/6 mouse model of streptozotocin-induced NASH assessed as NAS score at 25 mg/kg/day, po administered in high-fat diet for 21 days (reference value: 4.6 +/- 0.7)", "assay_type": "functional", "summary_of_the_method": "as §1"}, "Mus musculus [7]": {"tested_on": "Mus musculus", "assay": "Improvement in liver fibrosis in Stelic C57BL/6 mouse model of streptozotocin-induced NASH assessed as effect on liver MMP2 mRNA expression at 25 mg/kg/day, po administered in high-fat diet for 21 days", "assay_type": "functional, organism-based"}, "Mus musculus [8]": {"tested_on": "Mus musculus", "assay": "Induction of energetic stress in Stelic C57BL/6 mouse model of streptozotocin-induced NASH assessed as effect on AMPK activity at 25 mg/kg/day, po administered in high-fat diet for 21 days by Western blot analysis", "assay_type": "organism-based", "settings": "in vivo, 504 h"}, "[9]": {"assay": "Induction of mitochondrial uncoupling in rat L6 cells assessed as oxygen consumption rate measured over 90 mins by oxygen consumption rate by seahorse assay", "assay_type": "mitochondria, Mitochondria"}, "Mus musculus [10]": {"tested_on": "Mus musculus", "assay": "Improvement in liver fibrosis in Stelic C57BL/6 mouse model of streptozotocin-induced NASH assessed as effect on liver Cd146 mRNA expression at 25 mg/kg/day, po administered in high-fat diet for 21 days", "assay_type": "functional, organism-based"}, "Mus musculus [11]": {"tested_on": "Mus musculus", "assay": "Improvement in liver fibrosis in Stelic C57BL/6 mouse model of streptozotocin-induced NASH assessed as effect on plasma AST level at 25 mg/kg/day, po administered in high-fat diet for 21 days", "assay_type": "functional, organism-based", "summary_of_the_method": "as §1"}, "Mus musculus [12]": {"tested_on": "Mus musculus", "assay": "Improvement in liver fibrosis in Stelic C57BL/6 mouse model of streptozotocin-induced NASH assessed as liver fibrosis score at 25 mg/kg/day, po administered in high-fat diet for 21 days by Picrosirius ed staining based assay (reference value: 0.91 +/- 0.25)", "assay_type": "functional", "summary_of_the_method": "as §1"}, "[13]": {"assay": "Drug level in C57BL/6J mouse brain at 50 mg/kg, po measured after 1 hr by LC-MS analysis", "assay_type": "ADME, organism-based", "settings": "read-out: Drug uptake", "summary_of_the_method": "as §2"}, "Mus musculus [14]": {"tested_on": "Mus musculus", "assay": "Induction of energetic stress in Stelic C57BL/6 mouse model of streptozotocin-induced NASH assessed as effect on AMPK-dependent ACC activity at 25 mg/kg/day, po administered in high-fat diet for 21 days by Western blot analysis", "assay_type": "organism-based", "settings": "in vivo, 504 h"}, "Mus musculus [15]": {"tested_on": "Mus musculus", "assay": "Improvement in liver fibrosis in Stelic C57BL/6 mouse model of streptozotocin-induced NASH assessed as effect on liver alphaSMA mRNA expression at 25 mg/kg/day, po administered in high-fat diet for 21 days", "assay_type": "functional, organism-based"}, "Mus musculus [16]": {"tested_on": "Mus musculus", "assay": "Improvement in liver fibrosis in Stelic C57BL/6 mouse model of streptozotocin-induced NASH assessed as improvement in inflammation score at 25 mg/kg/day, po administered in high-fat diet for 21 days", "assay_type": "functional, organism-based", "summary_of_the_method": "as §1"}, "Mus musculus [17]": {"tested_on": "Mus musculus", "assay": "Induction of hyperglycemia in Stelic C57BL/6 mouse model of streptozotocin-induced NASH at 25 mg/kg/day, po administered in high-fat diet for 21 days", "assay_type": "organism-based", "settings": "in vivo, 504 h", "summary_of_the_method": "as §1"}, "Mus musculus [18]": {"tested_on": "Mus musculus", "assay": "Improvement in liver fibrosis in Stelic C57BL/6 mouse model of streptozotocin-induced NASH assessed as reduction in plasma triglyceride at 25 mg/kg/day, po administered in high-fat diet for 21 days", "assay_type": "functional, organism-based", "summary_of_the_method": "as §1"}, "Mus musculus [19]": {"tested_on": "Mus musculus", "assay": "Effect on ballooning in Stelic C57BL/6 mouse model of streptozotocin-induced NASH at 25 mg/kg/day, po administered in high-fat diet for 21 days", "assay_type": "ADME, organism-based", "settings": "in vivo, 504 h", "summary_of_the_method": "as §1"}, "Mus musculus [20]": {"tested_on": "Mus musculus", "assay": "Improvement in liver fibrosis in Stelic C57BL/6 mouse model of streptozotocin-induced NASH assessed as effect on liver Cd146 mRNA expression at 25 mg/kg/day, po for 21 days"}, "Mus musculus [21]": {"tested_on": "Mus musculus", "assay": "Effect on food intake in Stelic C57BL/6 mouse model of streptozotocin-induced NASH assessed as reduction in food intake at 25 mg/kg/day, po administered in high-fat diet for 21 days", "assay_type": "ADME, organism-based", "settings": "in vivo, 504 h", "summary_of_the_method": "as §1"}, "Mus musculus [22]": {"tested_on": "Mus musculus", "assay": "Effect on core body temperature in C57BL/6J mouse at 25 to 100 mg/kg, po measured 1 to 24 hrs post dose by rectal probe thermometer based assay", "assay_type": "ADME, organism-based", "settings": "in vivo", "summary_of_the_method": "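Male C57BL/6 mice, 11 weeks old, given single oral gavage doses of 25, 50 or 100 mg/kg, or vehicle (90% methylcellulose/2% Tween80/8% DMSO). Core temperature was read by rectal probe thermometer at 1, 2, 4 and 24 h after dosing. n=5–6 per group.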"}, "Mus musculus [23]": {"tested_on": "Mus musculus", "assay": "Improvement in liver fibrosis in Stelic C57BL/6 mouse model of streptozotocin-induced NASH assessed as effect on liver Timp1 mRNA expression at 25 mg/kg/day, po administered in high-fat diet for 21 days", "assay_type": "functional, organism-based"}, "[24]": {"assay": "Drug level in C57BL/6J mouse white adipose tissue at 50 mg/kg, po measured after 1 hr by LC-MS analysis", "assay_type": "ADME, organism-based", "settings": "read-out: Drug uptake", "summary_of_the_method": "as §2"}, "[25]": {"assay": "Drug level in C57BL/6J mouse kidney at 50 mg/kg, po measured after 1 hr by LC-MS analysis", "assay_type": "ADME, organism-based", "settings": "read-out: Drug uptake", "summary_of_the_method": "as §2"}, "Mus musculus [26]": {"tested_on": "Mus musculus", "assay": "Improvement in liver fibrosis in Stelic C57BL/6 mouse model of streptozotocin-induced NASH assessed as effect on liver Gfap mRNA expression at 25 mg/kg/day, po administered in high-fat diet for 21 days", "assay_type": "functional, organism-based"}, "[27]": {"assay": "Drug level in C57BL/6J mouse heart at 50 mg/kg, po measured after 1 hr by LC-MS analysis", "assay_type": "ADME, organism-based", "settings": "read-out: Drug uptake", "summary_of_the_method": "as §2"}, "Mus musculus [28]": {"tested_on": "Mus musculus", "assay": "Improvement in liver fibrosis in Stelic C57BL/6 mouse model of streptozotocin-induced NASH assessed as decrease in liver triglyceride content at 25 mg/kg/day, po administered in high-fat diet for 21 days", "assay_type": "functional, organism-based", "summary_of_the_method": "as §1"}, "Mus musculus [29]": {"tested_on": "Mus musculus", "assay": "Improvement in liver fibrosis in Stelic C57BL/6 mouse model of streptozotocin-induced NASH assessed as effect on liver Col1a1 mRNA expression at 25 mg/kg/day, po administered in high-fat diet for 21 days", "assay_type": "functional, organism-based"}, "[30]": {"assay": "Drug level in C57BL/6J mouse liver at 50 mg/kg, po measured after 1 hr by LC-MS analysis", "assay_type": "ADME, organism-based", "settings": "read-out: Drug uptake", "summary_of_the_method": "as §2"}, "Mus musculus [31]": {"tested_on": "Mus musculus", "assay": "Improvement in liver fibrosis in Stelic C57BL/6 mouse model of streptozotocin-induced NASH assessed as effect on serum ALT level at 25 mg/kg/day, po administered in high-fat diet for 21 days", "assay_type": "functional, organism-based", "summary_of_the_method": "as §1"}}, "note": "Active and inactive are the calls of the source. The calls are words filed in the database; no cut-off is given here."}
{"smiles": "Fc1cccc(Nc2nc3nonc3nc2Nc2ccccc2F)c1", "values": [{"measurement": "Activity", "setting": "Mus musculus [1]", "value": "inactive"}, {"measurement": "concentration at 1 h", "setting": "[2]", "value": 260, "unit": "nM"}, {"measurement": "Activity", "setting": "Mus musculus [3]", "value": "inactive"}, {"measurement": "Activity", "setting": "Mus musculus [4]", "value": "inactive"}, {"measurement": "Activity", "setting": "Mus musculus [5]", "value": "inactive"}, {"measurement": "Activity", "setting": "Mus musculus [6]", "value": 3.9}, {"measurement": "Activity", "setting": "Mus musculus [7]", "value": "inactive"}, {"measurement": "Activity", "setting": "Mus musculus [8]", "value": "Non-Toxic"}, {"measurement": "EC50", "setting": "[9]", "value": 190, "unit": "nM"}, {"measurement": "Activity", "setting": "Mus musculus [10]", "value": "inactive"}, {"measurement": "Activity", "setting": "Mus musculus [11]", "value": "inactive"}, {"measurement": "Activity", "setting": "Mus musculus [12]", "value": 0.49}, {"measurement": "concentration at 1 h", "setting": "[13]", "value": 850, "unit": "nM"}, {"measurement": "Activity", "setting": "Mus musculus [14]", "value": "Non-Toxic"}, {"measurement": "Activity", "setting": "Mus musculus [15]", "value": "inactive"}, {"measurement": "Activity", "setting": "Mus musculus [16]", "value": "Active"}, {"measurement": "Activity", "setting": "Mus musculus [17]", "value": "Non-Toxic"}, {"measurement": "Activity", "setting": "Mus musculus [18]", "value": "inactive"}, {"measurement": "Activity", "setting": "Mus musculus [19]", "value": "Non-Toxic"}, {"measurement": "Activity", "setting": "Mus musculus [20]", "value": "inactive"}, {"measurement": "Activity", "setting": "Mus musculus [21]", "value": "Non-Toxic"}, {"measurement": "Activity", "setting": "Mus musculus [22]", "value": "Non-Toxic"}, {"measurement": "Activity", "setting": "Mus musculus [23]", "value": "inactive"}, {"measurement": "concentration at 1 h", "setting": "[24]", "value": 2850, "unit": "nM"}, {"measurement": "concentration at 1 h", "setting": "[25]", "value": 4830, "unit": "nM"}, {"measurement": "Activity", "setting": "Mus musculus [26]", "value": "inactive"}, {"measurement": "concentration at 1 h", "setting": "[27]", "value": 2090, "unit": "nM"}, {"measurement": "Activity", "setting": "Mus musculus [28]", "value": "Active"}, {"measurement": "Activity", "setting": "Mus musculus [29]", "value": "inactive"}, {"measurement": "concentration at 1 h", "setting": "[30]", "value": 13400, "unit": "nM"}, {"measurement": "Activity", "setting": "Mus musculus [31]", "value": "Active"}]}
